# Assay results pooled from the literature.
# Lines come from different studies, so protocols differ.
# Target: Tyrosine-protein kinase TXK (TXK, Homo sapiens, UniProt P42681)
# Sequence (P42681 1-527, as in one of the studies): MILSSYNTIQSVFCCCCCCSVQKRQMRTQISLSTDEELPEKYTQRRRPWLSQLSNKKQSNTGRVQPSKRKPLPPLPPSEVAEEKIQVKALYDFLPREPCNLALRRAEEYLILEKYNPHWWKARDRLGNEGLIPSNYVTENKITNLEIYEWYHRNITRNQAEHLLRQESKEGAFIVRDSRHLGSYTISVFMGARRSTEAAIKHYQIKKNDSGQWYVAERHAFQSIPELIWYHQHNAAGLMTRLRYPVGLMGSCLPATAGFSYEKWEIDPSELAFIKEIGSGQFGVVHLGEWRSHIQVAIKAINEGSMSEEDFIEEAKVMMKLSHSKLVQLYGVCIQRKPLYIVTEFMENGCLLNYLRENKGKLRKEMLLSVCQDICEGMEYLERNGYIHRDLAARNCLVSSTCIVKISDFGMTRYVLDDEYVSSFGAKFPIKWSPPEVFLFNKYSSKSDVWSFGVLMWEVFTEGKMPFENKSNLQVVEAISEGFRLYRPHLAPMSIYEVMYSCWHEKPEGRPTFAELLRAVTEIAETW
SMILES,observed,action,technique,tested at,endpoint,value
CC(C)(C)c1cc(C=C(C#N)C#N)cc(Br)c1O,enzyme activity,inhibitor,,0.5 µM,remaining activity,108%
COc1ncccc1-c1cnn2ccc(N3CCN(C(=O)OC(C)C)CC3)nc12,binding,,competition with immobilised ligand,1 µM,remaining binding,74%
N#CC1(c2ccccn2)CCN(Cc2cc(C(=O)O)c(=O)n3ccccc23)CC1,binding,,competition with immobilised ligand,1 µM,remaining binding,100%
COc1cc(Nc2ncc(F)c(Nc3ccc4c(n3)NC(=O)C(C)(C)O4)n2)cc(OC)c1OC,binding,,,10 µM,inhibition,90%
O=c1[nH]c2ccccc2n1C1CCN(Cc2ccc(-c3[nH]c4cc5ncnc5cc4nc3-c3ccccc3)cc2)CC1,enzyme activity,,,0.5 µM,remaining activity,104%
Cc1nn(C)cc1-c1nc2c(N3CCN(Cc4ccc(Cl)cc4)CC3)c(Cl)cnc2[nH]1,binding,,competition with immobilised ligand,1 µM,remaining binding,100%
Cn1cncc1[C@](O)(COc1ccc(C#N)cc1-c1ccc(OC(F)(F)F)cc1)c1ccc(C#N)cc1,binding,,competition with immobilised ligand,1 µM,remaining binding,87%
Nc1ncc(-c2nc(N3CCOCC3)nc(N3CCOCC3)n2)c(C(F)F)n1,binding,,competition with immobilised ligand,10 µM,remaining binding,56%
